The results in this text go back to ChEMBL document CHEMBL1121744, “Synthesis and antihypertensive activity of a series of 8-substituted 1-oxa-3,8-diazaspiro[4.5]decan-2-ones” (J Med Chem, 1981).

Where “and” joins values, the source holds several entries; their conditions need not be identical. Identical values can stand only once. Calls of active or inactive are those of the source. The calls are words filed in the database; no cut-off is given here.

Data set [1] concerns Rattus norvegicus. The data set can be described thus: The antihypertensive activity as percentage fall in systolic blood pressure in spontaneously hypertensive rats after a period of 4 hr for a dose of 100 mg/kg po; NS=Not significant. The data set is classed as functional, organism-based. The note with it: Artery. Set-up: dose 100 mg/kg. An outline of the steps: (§1)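 Male Okamoto-Aoki SHR, trained, in groups of four matched for mean systolic pressure; one group per run received water vehicle. Oral dosing in water (0.1 mL per 10 g) on two consecutive mornings. After the day-2 dose, rats were restrained at 30.0 ± 1.0 °C. Systolic pressure was read by tail cuff (inflated to 300 mmHg, first pulse) at 1–4 h. % fall is versus the untreated control group, by 1-tail t test (p ≤ 0.05).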

Data set [2] deals with Rattus norvegicus. As to the kind of experiment: Antihypertensive activity as percentage fall in systolic blood pressure in spontaneously hypertensive rats after a period of 3 h for a dose of 50 mg/kg. Set-up: dose 50 mg/kg. As to conditions: Artery. Type of data set: functional, organism-based. In short, it runs like this:
as §1

Data set [3] in a line: (§2) Distribution coefficient between 1-Octanol and phosphate buffer at pH7.4. Type of data set: physicochemical. The note with it: 1-octanol/phosphate buffer, pH 7.4.
Data set [4] concerns Rattus norvegicus. As to the kind of experiment: The antihypertensive activity as percentage fall in systolic blood pressure in spontaneously hypertensive rats after a period of 1 hr for a dose of 100 mg/kg po. Type of data set: functional, Artery. In short, it runs like this: as §1
Data set [5] concerns Rattus norvegicus. As to the kind of experiment: The antihypertensive activity as percentage fall in systolic blood pressure in spontaneously hypertensive rats after a period of 3 hr for a dose of 100 mg/kg po. The data set is classed as functional, Artery. In short, it runs like this: as §1
Data set [6] deals with Rattus norvegicus. The data set can be described thus: The antihypertensive activity as percentage fall in systolic blood pressure in spontaneously hypertensive rats after a period of 2 hr for a dose of 100 mg/kg po. Type of data set: functional, Artery. In short, it runs like this: as §1
The test system of data set [7] is Rattus norvegicus. The data set can be described thus: Antihypertensive activity as percentage fall in systolic blood pressure in spontaneously hypertensive rats after a period of 1 hr for a dose of 50 mg/kg po. The data set is classed as functional, organism-based. Further details: dose 50 mg/kg. As to conditions: Artery. An outline of the steps:
as §1

The subject of data set [8] is Rattus norvegicus. As to the kind of experiment: Antihypertensive activity as percentage fall in systolic blood pressure in spontaneously hypertensive rats after a period of 2 hr for a dose of 50 mg/kg. The data set is classed as functional, organism-based. As to conditions: Artery. Further details: dose 50 mg/kg. In short, it runs like this:
as §1

Data set [9] relates to Rattus norvegicus. As to the kind of experiment: Antihypertensive activity as percentage fall in systolic blood pressure in spontaneously hypertensive rats after a period of 4 hr for a dose of 50 mg/kg. The data set is classed as functional, organism-based. Set-up: dose 50 mg/kg. The note with it: Artery. In short, it runs like this:
as §1

Data set [10] deals with Rattus norvegicus. The data set can be described thus: Percentage fall in systolic blood pressure in spontaneously hypertensive rats after 3 h following 50 mg/kg p.o. Type of data set: functional, Artery. As to conditions: route oral. An outline of the steps:
as §1

In data set [11] the test system is Rattus norvegicus. As to the kind of experiment: The antihypertensive activity as percentage fall in systolic blood pressure in spontaneously hypertensive rats after a period of 4 hr for a dose of 100 mg/kg po. The data set is classed as functional, Artery. An outline of the steps: as §1
Data set [12] deals with Rattus norvegicus. As to the kind of experiment: Antihypertensive activity as percentage fall in systolic blood pressure in spontaneously hypertensive rats after a period of 1 hr for a dose of 50 mg/kg. The data set is classed as functional, Artery. In short, it runs like this:
as §1

In data set [13] the test system is Rattus norvegicus. The data set can be described thus: Percentage fall in systolic blood pressure in spontaneously hypertensive rats after 2 hr following 50 mg/kg p.o. The note with it: route oral. The data set is classed as functional, Artery. In short, it runs like this:
as §1

The test system of data set [14] is Rattus norvegicus. The data set can be described thus: The antihypertensive activity as percentage fall in systolic blood pressure in spontaneously hypertensive rats after a period of 4 hr for a dose of 75 mg/kg po; NS=Not significant. Type of data set: functional, organism-based. Set-up: dose 75 mg/kg. As to conditions: Artery. In short, it runs like this:
(§3)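 Male Okamoto-Aoki SHR, trained, in groups of four matched for systolic pressure, with a concurrent vehicle control group. Oral dosing on two consecutive mornings, in water as solution or suspension at 0.1 mL/10 g. On day 2 rats were restrained at 30.0 ± 1.0 °C. Tail-cuff systolic pressure, four traces per rat, read at each hour. Per cent fall versus control; 1-tail t test, p ≤ 0.05.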

Data set [15] has as its system Rattus norvegicus. The data set can be described thus: The antihypertensive activity as percentage fall in systolic blood pressure in spontaneously hypertensive rats after a period of 2 hr for a dose of 75 mg/kg po; NS=Not significant. The data set is classed as functional, organism-based. Set-up: dose 75 mg/kg. As to conditions: Artery. An outline of the steps:
as §3

Data set [16] concerns Rattus norvegicus. The data set can be described thus: The antihypertensive activity as percentage fall in systolic blood pressure in spontaneously hypertensive rats after a period of 3 hr for a dose of 75 mg/kg po; NS=Not significant. The data set is classed as functional, organism-based. Further details: dose 75 mg/kg. The note with it: Artery. In short, it runs like this:
as §3

A short description of data set [17]: as §2. Type of data set: physicochemical. The note with it: 1-octanol/phosphate buffer, pH 7.4. In short, it runs like this: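 Octanol/buffer distribution measured at pH 7.4 in phosphate with sodium chloride. Either HPLC (0.004 M) or shake flask.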
The source holds these as a separate data set.

Data set [18] concerns Rattus norvegicus. As to the kind of experiment: The antihypertensive activity as percentage fall in systolic blood pressure in spontaneously hypertensive rats after a period of 1 hr for a dose of 50 mg/kg po.
In data set [19] the test system is Rattus norvegicus. As to the kind of experiment: Antihypertensive activity as percentage fall in systolic blood pressure in spontaneously hypertensive rats after a period of 2 hr for a dose of 25 mg/kg po.; NS=Not significant. Further details: dose 25 mg/kg. Type of data set: functional, organism-based. The note with it: Artery. An outline of the steps:
as §1

The test system of data set [20] is Rattus norvegicus. The data set can be described thus: Antihypertensive activity as percentage fall in systolic blood pressure in spontaneously hypertensive rats after a period of 4 hr for a dose of 25 mg/kg po.; NS=Not significant. Type of data set: functional, organism-based. Further details: dose 25 mg/kg. As to conditions: Artery. An outline of the steps:
as §1

The test system of data set [21] is Rattus norvegicus. The data set can be described thus: Antihypertensive activity as percentage fall in systolic blood pressure in spontaneously hypertensive rats after a period of 4 hr for a dose of 50 mg/kg po. The data set is classed as functional, Artery. An outline of the steps:
as §1

Data set [22] has as its system Rattus norvegicus. The data set can be described thus: Antihypertensive activity as percentage fall in systolic blood pressure in spontaneously hypertensive rats after a period of 3 hr for a dose of 25 mg/kg po.; NS=Not significant. Type of data set: functional, organism-based. Further details: dose 25 mg/kg. The note with it: Artery. In short, it runs like this:
as §1

With `CC1NC(=O)OC12CCN(CC(O)C1COc3ccccc3O1)CC2` (stereo unspecified), the “Decrease in blood pressure” value in data set [1] is “inactive”. Also, the “Decrease in blood pressure” value in data set [2] is “Not significant”; in data set [4] it was 15%; in data set [5], 14%; in data set [6] it was 15%; in data set [7], “Not significant”; in [8], “Not significant”. Further, the “Decrease in blood pressure” value in data set [9] is “Not significant”. The pH-dependent lipophilicity (logD) in data set [3] turned out to be 1.21.
For the compound `O=C1NCC2(CCN(CC(O)C3COc4ccccc4O3)CC2)O1` (stereo unspecified), the pH-dependent lipophilicity (logD) in data set [3] turned out to be 0.98. Further, the “Decrease in blood pressure” value in data set [4] is 24%; in [10] it was 21%; in data set [11], 16%; in data set [5] it was 11%; in data set [12] it was 28%; in [6], 14%. Also, the results for the “Decrease in blood pressure” value in data set [13] and in data set [9] were 12% and “Not significant”, respectively.
For `O=C1NC(Cc2ccccc2)C2(CCN(CCc3c[nH]c4ccccc34)CC2)O1` (stereo unspecified), the “Decrease in blood pressure” value in data set [14], in data set [15] and in data set [16] was “inactive” in each case. This compound also registered a logD in [17] of 2.68. Further, the “Decrease in blood pressure” value in [18] is 13%.
In data set [3], `COc1ccccc1OCC(O)CN1CCC2(CC1)CN(C)C(=O)O2` (stereo unspecified) showed a logD of 0.96. The “Decrease in blood pressure” value in [19], in data set [20] and in [22] was “inactive” in each case. The “Decrease in blood pressure” value in [10] (50 mg/kg) is 19% and 7%; in [12], 15%; in data set [21] it was 9%; in [8], “Not significant”.

As usually defined, the logD is the decadic logarithm of the distribution of all forms, ionised or not, between an organic phase and buffer at a given pH. Low values mean a more hydrophilic compound, high ones a more lipophilic compound.
